Compound activity: PubChem, several laboratories
Shown are actives, neighbours in structure and some others; about 2.3% of the full set was active somewhere.
Rpn11 inh – Rpn11 (human) deubiquitinase inhibition; 360,000 tested, 0.59% active; O00487; calls only at 20 µM; human 26S proteasome, Ub4-pepOG fluorescence polarization; 20S core pre-blocked with epoxomicin; AID 588493;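 active = inhibition at 20 µM, scaled to each plate's controls, above about 33%, limit read from the data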
CRFBP-R2 agonist – CRF-BP/CRF-R2 complex agonism; HEK293 CRF-R2/CRF-BP, calcium dye fluorescence (FLIPR); percent of saturating CRF peptide response; activation, % at 13.2 µM; 350,000 tested, 0.46% active; AID 588473;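 active = activation of at least 50%, plus an integration ratio under a set limit after plate pattern correction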;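 also: plate controls were neutral control wells without compound for no effect and CRF at EC100 for full effect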
HNF4A DNA FP – change in binding of human HNF4 alpha to DNA; HNF4a-FITC DNA binding, fluorescence polarization, 1 h; 360,000 tested, 0.3% active; activity change, % at 10 µM; in the data active = activity change above about 30%, passing the limit was not always enough
CRFR2-BP antag – blocks CRF-induced signaling of the CRF-BP/CRF-R2 complex | HEK293 CRF-R2/CRF-BP, CRF-induced calcium fluorescence | inhibition, % at 11.8 µM | 350,000 tested, 0.59% active;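 active = inhibition of the ligand-induced calcium signal above about 50% at the single tested concentration, limit read from the data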
TPT1 inh – blocks Candida albicans tRNA 2'-phosphotransferase. 300,000 tested, 0.81% active. inhibition, % at 5 µM. recombinant caTPT1, FP RNA substrate dephosphorylation;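 active = inhibition above the mean of all tested compounds plus 3 SD, set per screening campaign, cut at about 24% in these data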;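 also: plate controls were DMSO alone for no effect and ferristatin control at 100 nM for full effect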
CSN deneddyl inh – blocks human CSN-mediated cullin deneddylation | Q92905 | Purified CSN, SCF-Nedd8-OG deneddylation, fluorescence polarization | inhibition, % at 12.5 µM | 360,000 tested, 0.38% active | AID 651999;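 active = pattern-corrected inhibition above about 35%, with an unprinted fluorescence ratio check between 0.5 and 1.5, limit read from the data, passing the limit was not always enough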;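 also: 0% = enzyme with substrate and 100% = substrate without enzyme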
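Assay system: Purified human Csn5 enzyme expressed in HEK293T cells | Amount: Enzyme 0.24 nM | Measured by: Fluorescence polarization readout | Medium: Tris/NaCl/DTT buffer, pH 7.5 | Compound dosing: One concentration, 12.5 µM, 0.25% DMSO | Times: 90 min incubation of compound, enzyme and substrate at room temperature | Control set: no-enzyme wells high, enzyme-with-substrate wells low | Read-out: % inhibition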
caTPT1 confirm – confirmation of Candida albicans TPT1 inhibitors | 2,400 tested, 74% active | inhibition, % at 5 µM | AID 2149 | recombinant caTPT1, fluorescence polarization, RNase T1 coupled | shares compounds with TPT1 inh;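 active = inhibition above the primary screen limit, the mean inhibition of all tested compounds plus 3 SD, cut at about 25% in these data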
RNase T1 counter – counter-screen for TPT1 inhibitors: inhibitors of Aspergillus oryzae RNase T1; inhibition, % at 5 µM; 2,400 tested, 83% active; RNase T1 cleavage, fluorescence polarization, 1536-well; AID 2153; shares compounds with TPT1 inh;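 active = inhibition above the solvent-only control well mean plus 3 SD, limit set per screening run, cut at about 23% in these data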;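 also: plate controls were DMSO wells with enzyme for no effect and wells without RNase T1 for full effect; inhibitors block cleavage so intact labeled substrate keeps polarization high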
Target sequence (P00651 whole entry, looked up): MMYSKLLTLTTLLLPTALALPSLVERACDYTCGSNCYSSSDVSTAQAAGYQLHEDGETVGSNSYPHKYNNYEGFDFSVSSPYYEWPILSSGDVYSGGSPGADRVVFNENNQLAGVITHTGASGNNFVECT
Rpn11 confirm – Rpn11 inhibition confirmation, single concentration. AID 602318. shares compounds with Rpn11 inh. inhibition, % at 20 µM. purified human 26S proteasome, Ub4-pepOG fluorescence polarization; proteasome pretreated with epoxomicin. 1,900 tested, 29% active
MMP-2 inh – blocks human MMP-2, flagging nonselective RPN11 hits; 1,900 tested, 4% active; recombinant MMP-2, FRET peptide cleavage fluorescence; shares compounds with Rpn11 inh; AID 602330; inhibition, % at 20 µM;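 also: human MMP-2 activated beforehand with APMA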
Thrombin FP – counter-screen for RPN11 inhibitors: inhibition of bovine thrombin. bovine thrombin cleavage of Ub4-pepOG, fluorescence polarization. inhibition, % at 20 µM. 1,900 tested, 13% active. AID 602333. shares compounds with Rpn11 inh;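 active = mean inhibition at least 40% at 20 µM, or signal 3 deviations below plate average, so some actives read negative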;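 also: plate controls were thrombin with DMSO for no effect and buffer wells lacking thrombin for full effect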
Target sequence (P00735 whole entry, looked up): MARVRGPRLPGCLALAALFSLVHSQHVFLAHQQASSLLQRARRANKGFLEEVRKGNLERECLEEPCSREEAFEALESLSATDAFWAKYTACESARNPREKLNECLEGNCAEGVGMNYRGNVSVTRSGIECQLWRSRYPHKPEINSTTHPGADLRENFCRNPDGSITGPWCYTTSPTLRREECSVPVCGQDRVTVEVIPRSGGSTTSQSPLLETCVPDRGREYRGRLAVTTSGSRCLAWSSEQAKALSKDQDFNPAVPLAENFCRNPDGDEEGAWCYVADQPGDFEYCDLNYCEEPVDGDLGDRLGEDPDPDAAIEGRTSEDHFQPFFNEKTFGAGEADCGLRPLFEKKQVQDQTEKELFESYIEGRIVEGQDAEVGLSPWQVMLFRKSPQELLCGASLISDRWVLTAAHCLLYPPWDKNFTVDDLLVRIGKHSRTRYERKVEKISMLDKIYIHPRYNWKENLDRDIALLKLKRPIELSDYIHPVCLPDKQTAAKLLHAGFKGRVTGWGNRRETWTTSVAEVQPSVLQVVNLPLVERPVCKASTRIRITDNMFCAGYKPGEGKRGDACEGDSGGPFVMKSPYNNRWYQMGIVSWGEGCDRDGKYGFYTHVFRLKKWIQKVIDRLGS
* marks the source's active call; other numbers are inactive results; i = inactive; x = not tested or not shown; + = active, no number. Rule as the data show it, unless noted: active = inhibition above about 40%; inactive = the rest.

SMILES | Rpn11 inh | CRFBP-R2 agonist | HNF4A DNA FP | CRFR2-BP antag | TPT1 inh | CSN deneddyl inh | caTPT1 confirm | RNase T1 counter | Rpn11 confirm | MMP-2 inh | Thrombin FP
COCc1cc(NCc2ccc(Cl)cc2)nc(C)n1 | i | 0.1 | -0.5 | 2.0 | -1.0 | -0.2 | x | x | x | x | x
Cc1cc(C)c2nc(NNC(=O)c3cc(=O)c4ccccc4o3)sc2c1 | + | -0.6 | 11.7 | 0.6 | 24.9* | 9.6 | 27.1* | 40.8* | 34.3 | -17.8 | 8.9
COc1cc(OC)cc(C(=O)N2CCC(C(=O)Nc3ccc4c(c3)OCCO4)CC2)c1 | i | -2.3 | -3.0 | -31.4 | -1.6 | -2.9 | x | x | x | x | x
O=C1N/C(=C/c2ccc(N3CCOCC3)o2)C(=O)N1c1ccccc1 | + | -0.4 | 112.2 | 56.4* | 70.0* | -0.7 | 149.5* | 148.4* | 165.9* | 19.6 | 166.2*
COCCn1c(SCC(=O)Nc2cccc(S(N)(=O)=O)c2)nc2cc(Cl)ccc2c1=O | i | -2.7 | -2.3 | -8.6 | -3.9 | -6.5 | x | x | x | x | x
O=C(CSc1nc2ccccc2s1)c1cc2ccccc2o1 | + | 0.8 | 3.0 | -9.1 | 55.6* | -1.6 | 15.7 | 25.1* | 29.2 | 19.8 | 14.8
COc1ccc(NC(=O)c2nc(S(=O)(=O)Cc3cccc(C)c3)ncc2Cl)c(OC)c1 | + | 0.6 | 4.8 | 31.1 | 3.6 | 3.3 | x | x | 27.1 | -34.6 | -8.7
CC(=O)c1ccc(OCC(=O)Nc2ccc(N3CCCCC3)cc2)cc1 | i | -0.9 | 2.7 | 8.7 | x | -5.2 | x | x | x | x | x
O=C(CCN1C(=O)/C(=C\c2cccs2)SC1=S)Nc1ccccn1 | + | 5.6 | 21.8 | -30.2 | 31.7* | 7.7 | 27.6* | 41.0* | 60.5* | 32.3 | 24.4
C#CCOCCOCCOCCNc1nc(N2CCOCC2)nc(N2CCN(C(=O)[C@H](Cc3cc4ccccc4[nH]3)n3cc([C@@H](N)CC(C)C)nn3)CC2)n1 | i | -0.8 | 1.3 | 0.4 | -0.2 | 1.7 | x | x | x | x | x
O=C(CCN1C(=O)/C(=C/c2cccs2)SC1=S)Nc1cccc(C(=O)O)c1 | + | 0.6 | 12.1 | 37.9 | 53.4* | 10.6 | 48.3* | 63.2* | 47.0* | -6.3 | 51.3*
Cc1ccc(S(=O)(=O)NC(C(=O)Oc2ccc3ccc(=O)oc3c2)c2ccccc2)cc1 (stereo unspecified) | i | -0.9 | 1.6 | -6.5 | 1.0 | 2.0 | x | x | x | x | x
COc1ccc(/C=C2\SC(=S)N(CC(=O)N3CCN(C)CC3)C2=O)cc1 | i | -0.1 | 0.7 | 5.3 | 2.0 | 2.2 | x | x | x | x | x
Cc1ccc(/C=C(\C#N)C(=O)Nc2c(C)cccc2C)s1 | + | 1.2 | 29.1 | -27.1 | 30.0* | 35.4* | 40.6* | 52.9* | 96.4* | -8.3 | 80.3*
C[C@@H]1CN([C@@H](C)CO)C(=O)CCCn2nncc2CO[C@H]1CN(C)S(=O)(=O)c1ccc2ccccc2c1 | i | 0.2 | -3.8 | -4.8 | x | 2.6 | x | x | x | x | x
CCN1CC=C2C(C#N)=C(N)C(C#N)(C#N)[C@H](c3cccc(OC)c3OC)[C@H]2C1 | i | 32.5 | -49.3 | -37.0 | -34.2 | -23.7 | x | x | x | x | x
O=C1/C(=N\S(=O)(=O)c2cccs2)C([n+]2ccc(CCCc3ccccc3)cc2)=C([O-])c2ccccc21 | i | -0.7 | 1.6 | -6.8 | -1.2 | 2.1 | x | x | x | x | x
COC(=O)c1c(-c2cccnc2)csc1NC(=O)c1ccc2c(c1)OCO2 | + | 0.3 | 14.1 | -1.2 | 21.2 | 10.1 | x | x | 52.1* | -19.8 | 21.1
O=C(C=Cc1ccccc1)c1ccc([N+](=O)[O-])cc1 | i | -2.7 | 5.0 | -5.7 | x | 2.7 | x | x | x | x | x
N=C1/C(=C\c2ccc(SCc3ccccc3)o2)C(=O)N=C2SC(CC(=O)N3CCOCC3)=NN12 | + | 0.7 | 11.8 | 15.7 | 26.6* | 13.2 | 27.6* | 39.4* | 7.6 | -4.0 | -4.4
CCc1ccccc1NC(=O)CN1C(=O)C2CCCN2c2ncc(Cl)cc21 (stereo unspecified) | + | 1.2 | 15.7 | 5.6 | 11.2 | 6.9 | x | x | 8.7 | -18.5 | 4.8
COc1ccc(-n2c(-c3ccc(Br)cc3)n[nH]c2=S)cc1 | i | 0.7 | 6.2 | -7.5 | -2.4 | 1.0 | x | x | x | x | x
N#Cc1ccccc1Cn1cc(/C=N/Nc2ccc([N+](=O)[O-])cn2)c2ccccc21 | + | 0.2 | 25.1 | -41.6 | 36.6* | 11.1 | 81.8* | 89.5* | 33.6 | -14.8 | 2.3
Clc1ccc(C2Nc3ccccc3-n3cccc32)cc1 (stereo unspecified) | + | 1.7 | 4.5 | -13.9 | 3.1 | 1.7 | x | x | 13.2 | 9.3 | -8.9
C=CCNc1nc(NCCOC)c2sc(-c3ccccc3)cc2n1 | i | x | 0.7 | x | x | 1.9 | x | x | x | x | x
SMILES | Rpn11 inh | CRFBP-R2 agonist | HNF4A DNA FP | CRFR2-BP antag | TPT1 inh | CSN deneddyl inh | caTPT1 confirm | RNase T1 counter | Rpn11 confirm | MMP-2 inh | Thrombin FP
COc1nc(/C=C/N(C)C)c([N+](=O)[O-])c(OC)n1 | i | -2.3 | 0.6 | 16.2 | -0.8 | -2.1 | x | x | x | x | x
COc1cc(/C=C/c2nc3ccccc3c(=O)[nH]2)cc(Cl)c1O | + | 35.8 | 40.3* | -45.8 | 40.6* | 21.2 | 71.5* | 74.4* | 1.8 | 12.5 | 157.8*
CC1=CN2C(=N)/C(=C/c3ccc(Sc4ccc(C)cc4)o3)C(=O)N=C2S1 | + | 9.3 | 7.2 | -102.9 | 17.4 | -6.3 | x | x | 34.4 | -15.0 | 11.7
COc1ccc(C(=O)N2C(=S)NC(=O)/C2=C\c2ccc(C)cc2)cc1 | + | 2.7 | 19.3 | 8.1 | 34.2* | 43.3* | 41.8* | 57.0* | 107.4* | 20.1 | 75.4*
O=C(NN1C(=O)/C(=C/C=C/c2ccco2)SC1=S)c1ccccc1O | + | 1.7 | -21.8 | -14.6 | 70.9* | 74.2 | 49.5* | 49.5* | 100.3* | 58.1* | 60.2*
O=[N+]([O-])c1ccc(N/N=C\c2cccn2-c2ccccc2)nc1 | + | 10.4 | 33.7 | -20.5 | 88.3* | 18.2 | 78.4* | 90.2* | 44.4* | -12.5 | 8.9
CC(=O)Nc1ccc(S(=O)(=O)NCCC(=O)OCC(=O)c2ccccc2)cc1 | i | 1.7 | 1.9 | -9.7 | 3.6 | -2.2 | x | x | x | x | x
Cc1ccc(/C=C2\C(=N)N3N=C(CC(=O)N4CCOCC4)SC3=NC2=O)o1 | i | 1.1 | -2.7 | 6.1 | 0.7 | 8.5 | x | x | x | x | x
O=C(O)c1cc(-c2ccco2)nn1-c1cccc(Cl)c1 | + | -1.6 | -40.8 | -4.6 | 28.5* | 25.7 | 24.9* | 31.6* | 18.6 | 15.2 | 6.2
